Experimental findings from ChEMBL document CHEMBL1138783, “Subtype selective substrates for histone deacetylases” (J Med Chem, 2004) are described below.

In data set [1] the target is Histone deacetylase. Kind of data set: Inhibitory activity against rat liver Histone deacetylase with substrate 5b.
In data set [2] the target is Histone deacetylase. Kind of data set: Inhibitory activity against rat liver Histone deacetylase with substrate 3b.
Data set [3] has as its target Histone deacetylase. Briefly: Inhibitory activity against rat liver Histone deacetylase with substrate 3a.
Data set [4] has as its system histone deacetylase (HDAC). Kind of data set: Percent conversion by rat liver histone deacetylase (HDAC) was determined after 24 h. Type of data set: ADME. The conditions noted are these: read-out: Conversion. Put shortly: (§1)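 Deacetylase from rat liver, purified by ammonium sulfate precipitation and Q-sepharose NaCl-gradient chromatography (class I and II subtypes), in phosphate buffer pH 7.9 (EDTA, NaCl, glycerol, 2-mercaptoethanol). Enzyme preincubated 15 min at 4 °C, then run at 37 °C with candidate substrate and 7-hydroxycoumarin internal standard. Stopped with HCl/sodium acetate, ethyl acetate extraction, reversed-phase HPLC with fluorescence detection. Conversion taken against no-enzyme control. Duplicates.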

Data set [5] deals with histone deacetylase (HDAC). Briefly: Percent conversion by rat liver histone deacetylase (HDAC) was determined after 2 h. The format is ADME. Conditions: read-out: Conversion. Put shortly:
as §1

Data set [6] deals with histone deacetylase (HDAC). Kind of data set: Percent conversion by rat liver histone deacetylase (HDAC) was determined after 3 h. Type of data set: ADME. The conditions noted are these: read-out: Conversion. In outline: as §1
In data set [7] the test system is histone deacetylase (HDAC). Kind of data set: Percent conversion by rat liver histone deacetylase (HDAC) was determined after 1 h. Type of data set: ADME. Conditions: read-out: Conversion. Put shortly: as §1
Data set [8] relates to histone deacetylase (HDAC). Briefly: Percent conversion by rat liver histone deacetylase (HDAC) was determined after 6 h. The format is ADME. Conditions: read-out: Conversion. In outline: as §1
Data set [9] addresses Histone deacetylase. Kind of data set: Inhibitory concentration against rat liver histone deacetylase (HDAC) with substrate 5a.
For data set [10], the target named is Histone deacetylase. Briefly: Inhibitory concentration against rat liver histone deacetylase (HDAC) with substrate 3a.
Data set [11] deals with HDAC6/HDAC1 (Homo sapiens). Briefly: Selectivity ratio for Histone deacetylase 6 versus Histone deacetylase 1.

Square brackets hold non-standard residues; d marks the D form. Peptide text beside a SMILES is read from it. * marks the point of attachment. Asu = N[C@@H](CCCCCC(=O)O)C(=O)O; Aib = CC(C)(N)C(=O)O; NHOH = ON*

`O=C(CCCCC[C@@H]1NC(=O)[C@H]2CCCN2C(=O)[C@H](Cc2ccccc2)NC(=O)[C@H](Cc2ccccc2)NC1=O)NO`: the results for the IC50 against Histone deacetylase [1], at Histone deacetylase [2] and against Histone deacetylase [3] were 65.6 nM, 411 nM and 349 nM, respectively.

As to `Cc1cc(=O)oc2cc(NC(=O)[C@H](CCCCNC(=O)Cc3ccccc3)NC(=O)OCc3ccccc3)ccc12`, in [4], the metabolised at 24 h is 0%. Also, the metabolised at 2 h in data set [5] turned out to be 0%. For the same molecule, the metabolised at 3 h in [6] amounted to 0%. In addition, the metabolised at 1 h in data set [7] was 0%. For the same molecule, in [8], the metabolised at 6 h came out at 0%.

Consider `CC(=O)NCCCC[C@H](NC(=O)OCC1c2ccccc2-c2ccccc21)C(=O)Nc1ccc2c(C)cc(=O)oc2c1`, for which, in data set [4], the metabolised at 24 h stood at 90%. Also, the metabolised at 2 h in [5] was 74%. Besides, in data set [6], the metabolised at 3 h was 78%. Besides, the metabolised at 1 h in [7] came to 47%. Also, the metabolised at 6 h in data set [8] came out at 86%.

Take `CN(C)c1ccc(C(=O)NCCCCCCC(=O)NO)cc1`: the IC50 (usually the midpoint of a concentration-inhibition curve) was 3512 nM on Histone deacetylase [1], 148 nM on Histone deacetylase [2] and 78.2 nM against Histone deacetylase [3].

Consider `CN(C)c1ccc(C(=O)NCCCCCC(=O)NO)cc1`, for which the 50% inhibitory concentration (IC50) is reported as 640 nM against Histone deacetylase [9] and 216 nM against Histone deacetylase [10].

Consider `CN(C)c1ccc(C(=O)NCCCCCCCC(=O)NO)cc1`, for which the 50% inhibitory concentration (IC50) at Histone deacetylase [1] is on record as 241 nM; at Histone deacetylase [2], 488 nM; on Histone deacetylase [3], 256 nM.

Turning to `CC(=O)NCCCC[C@H](NC(=O)OCc1ccccc1)C(=O)Nc1ccc2c(C)cc(=O)oc2c1`, the metabolised at 24 h in data set [4] was found to be 100%. Besides, the metabolised at 2 h in data set [5] turned out to be 87%. The metabolised at 3 h in [6] came to 93%. In addition, the metabolised at 1 h in data set [7] was 67%. In data set [8], the metabolised at 6 h was found to be 96%.

Turning to `CC1(C)NC(=O)[C@H](CCCCCC(=O)NO)NC(=O)[C@H]2CCCN2C(=O)[C@H](Cc2ccccc2)NC1=O` (cyclo([Aib]F[dP][Asu](NHOH))), the values for the half-maximal inhibitory concentration (IC50) against Histone deacetylase [1], against Histone deacetylase [2] and on Histone deacetylase [3] were 21.2 nM, 226 nM and 137 nM, respectively.

For the molecule `CC[C@@H](C)[C@@H]1NC(=O)[C@@H](Cc2ccc(OC)cc2)NC(=O)[C@H](CCCCCC(=O)NO)NC(=O)[C@H]2CCCN2C1=O`, the values for the IC50 on Histone deacetylase [1], on Histone deacetylase [2] and at Histone deacetylase [3] were 6.29 nM, 80.4 nM and 55.7 nM, respectively. For the same molecule, the Selectivity in data set [11] was 34.

Regarding `CC(=O)NCCCC[C@H](NC(=O)OC(C)(C)C)C(=O)Nc1ccc2c(C)cc(=O)oc2c1`, the metabolised at 24 h in [4] amounted to 100%. Further, in data set [5], the metabolised at 2 h was determined as 60%. Also, in data set [6], the metabolised at 3 h came out at 70%. In addition, the metabolised at 1 h in data set [7] was 38%. Besides, the metabolised at 6 h in data set [8] came to 91%.

Consider `CC(=O)NCCCC[C@@H](NC(=O)OCc1ccccc1)C(=O)Nc1ccc2c(C)cc(=O)oc2c1`, for which the metabolised at 24 h in data set [4] stood at 14%. In [5], the metabolised at 2 h was found to be 9%. Also, the metabolised at 3 h in data set [6] was 0%. In addition, the metabolised at 1 h in data set [7] turned out to be 0%. The metabolised at 6 h in data set [8] is 3%.

As for `CCCC(=O)NCCCC[C@H](NC(=O)OCc1ccccc1)C(=O)Nc1ccc2c(C)cc(=O)oc2c1`, the metabolised at 24 h in data set [4] is 48%. In addition, the metabolised at 2 h in data set [5] turned out to be 1%. Also, in data set [6], the metabolised at 3 h was found to be 12%. In [7], the metabolised at 1 h was found to be 0%. Moreover, in [8], the metabolised at 6 h came to 21%.

Turning to `CC(=O)NCCCC[C@H](NC(=O)OC(C)(C)C)C(=O)Nc1ccc2c(C(F)(F)F)cc(=O)oc2c1`, the metabolised at 24 h in data set [4] was 96%. Besides, the metabolised at 2 h in [5] worked out at 43%. In addition, the metabolised at 3 h in data set [6] was 47%. Also, in data set [7], the metabolised at 1 h turned out to be 30%. Also, the metabolised at 6 h in [8] was determined as 68%.

For `CCC(=O)NCCCC[C@H](NC(=O)OCc1ccccc1)C(=O)Nc1ccc2c(C)cc(=O)oc2c1`, the metabolised at 24 h in data set [4] was 87%. Further, in data set [5], the metabolised at 2 h was determined as 33%. Moreover, the metabolised at 3 h in data set [6] came to 47%. In data set [7], the metabolised at 1 h is 20%. Moreover, the metabolised at 6 h in [8] was 74%.

For the molecule `Cc1cc(=O)oc2cc(NC(=O)[C@H](CCCCNC(=O)C(F)(F)F)NC(=O)OCc3ccccc3)ccc12`, the metabolised at 24 h in [4] was 64%. Also, in [5], the metabolised at 2 h is 41%. The metabolised at 3 h in data set [6] was 57%. Further, in [7], the metabolised at 1 h is 16%. Further, the metabolised at 6 h in [8] was 54%.
